# HTRA1 inhibitor: inhibitors of human serine peptidase HTRA1; Q92743; recombinant HTRA1, FP-rhodamine activity-based probe, fluorescence polarization; inhibition, % at 5.96 µM; 340,000 compounds, 0.5% hits; AID 504803; in the data active = inhibition above about 36%
# SIAE inh: human SIAE inhibition, primary screen | Q9HAT2 | SIAE FP-Rh probe binding, fluorescence polarization | 370,000 compounds, 0.69% hits | inhibition, % at 9.66 µM;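 active = inhibition above a cutoff: mean of compounds within the control limits plus 3 SD of those, cut at about 17% in these data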
# Target sequence (Q9HAT2 whole entry, looked up): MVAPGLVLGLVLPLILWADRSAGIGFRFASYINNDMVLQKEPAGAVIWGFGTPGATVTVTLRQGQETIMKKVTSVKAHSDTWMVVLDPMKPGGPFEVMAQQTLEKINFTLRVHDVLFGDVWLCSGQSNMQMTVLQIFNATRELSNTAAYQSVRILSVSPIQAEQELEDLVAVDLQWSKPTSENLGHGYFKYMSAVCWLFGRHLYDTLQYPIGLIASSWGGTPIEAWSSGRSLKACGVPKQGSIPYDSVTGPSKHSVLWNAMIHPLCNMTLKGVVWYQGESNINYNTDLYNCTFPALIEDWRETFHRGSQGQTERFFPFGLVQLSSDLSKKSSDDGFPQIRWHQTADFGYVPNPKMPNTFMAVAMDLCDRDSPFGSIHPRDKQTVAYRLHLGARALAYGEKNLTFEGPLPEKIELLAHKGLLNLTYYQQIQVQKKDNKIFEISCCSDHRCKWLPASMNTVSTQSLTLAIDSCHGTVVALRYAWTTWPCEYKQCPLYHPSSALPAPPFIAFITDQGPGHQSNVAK
# ABHD4 inh: ABHD4 (mouse) inhibition, primary FP screen; AID 720543; inhibition, % at 8.92 µM; purified mABHD4, FP-Rh probe fluorescence polarization; 370,000 compounds, 0.54% hits;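 active = inhibition exceeding the mean over every tested compound plus 3 SD, cut at about 30% in these data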
#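 Material: mouse ABHD4 enzyme, wild type; Benchmarks: S159A mutant high control, sample median low control; Buffer or medium: HEPES pH 7.0, NaCl, Pluronic buffer; Signal: fluorescence polarization; Read-out: percent inhibition of probe binding, normalized to plate controls; Timing: pre-incubation 45 min, probe exposure 60 min, at 25 °C; Dosing: 8.92 µM, single dose.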
# TCR CD3 inh: human TCR-CD3 binding inhibition | TAMRA-labeled TCR probe fluorescence, biochemical | inhibition, % at 9.4 µM | 360,000 compounds, 0.37% hits; in the data active = inhibition above about 19%;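 note: recombinant mutant TCR 2C K166C tagged with TAMRA read by polarization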
# DAGLB inh: diacylglycerol lipase beta (human) inhibition. AID 504411. 340,000 compounds, 0.059% hits. HEK293T DAGLB membrane lysate, EnzChek fluorogenic substrate. inhibition, % at 5.17 µM; in the data active = inhibition above about 34%
# SIAE confirm: confirmation of human SIAE inhibitors; shares compounds with SIAE inh; SIAE FP-Rh activity-based probe, fluorescence polarization; inhibition, % at 9.66 µM; 2,300 compounds, 13% hits; AID 1117263;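 active = mean inhibition of the replicates above the hit cutoff set in the primary screen, cut at about 17% in these data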;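 note: inhibitors lower polarization as more probe stays unbound to SIAE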
# A number is an active result; - = inactive; . = not tested or not shown. In the library only some 1.5% were active in any assay of this set; here they are far more common.
SMILES,HTRA1 inhibitor,SIAE inh,ABHD4 inh,TCR CD3 inh,DAGLB inh,SIAE confirm
COc1cccc(NC(=O)Nc2c(-c3ccc(C)cc3)nc3ncccn23)c1,.,-,-,.,.,.
C[C@H](CO)N1C[C@H](C)[C@H](CN(C)Cc2cccc(F)c2)Oc2ncc(C3=CCCC3)cc2C1=O,.,-,-,-,.,.
COC(=O)[C@]12C[C@H](CC(=O)N3CCCCC3)C(=O)N(Cc3ccccc3)C1=C[C@H](C1CCCC1)O[C@@H]2C,.,-,-,-,.,.
COc1ccccc1CNC(=O)COC(=O)c1ccc(C)s1,-,23,-,-,-,-
Nc1ccc(-c2n[nH]c(=O)c3ccccc23)cc1N,-,19,-,-,-,-
COC(=O)C1=C(C)N(Cc2ccc(C(F)(F)F)cc2)C(=NCc2ccc3c(c2)OCO3)NC1c1cccc(Cl)c1 (configuration not stated),.,-,-,-,.,.
O=C(O)/C=C/c1cn(Cc2ccccc2)nc1-c1ccccc1,-,19,-,-,-,-
Cc1ccc(O)c(NC(=O)CSc2n[nH]c(-c3ccccc3)n2)c1,-,-,-,-,-,.
Cc1ccccc1C(=O)NC1CCCCN(Cc2ccc(Cl)cc2)C1=O (configuration not stated),.,-,-,.,.,.
O=C(CSc1nnc2ccccn12)NC(=O)c1ccccc1,-,17,-,-,-,-
COC(=O)C1=C(C)N(C)C(=NCc2ccccc2C(F)(F)F)NC1c1ccc(C(F)(F)F)cc1 (configuration not stated),.,-,-,-,.,.
NC(=O)c1nsc(C(=O)N(Cc2ccccc2Cl)C(C(=O)NCC2CCCO2)c2ccc(O)cc2)c1N (configuration not stated),-,20,-,-,-,-
CCOC(=O)c1sc(NC(=O)Nc2cccc(Cl)c2)cc1C,-,18,-,-,-,-
CN(C(=O)c1ccc(OC2CCN(C(=O)c3cccnc3)CC2)cc1)C1CCCCC1,-,24,-,-,-,-
COC(=O)c1cc2c(c3c4cc(C)ccc4n(S(=O)(=O)c4cccc(C)c4)c13)C(=O)N(Cc1ccc(C(F)(F)F)cc1)C2,.,-,-,-,.,.
COc1ccc(CNC(=O)c2cc(-c3ccccc3)c(N3CCOCC3)s2)cc1OC,.,-,-,.,.,.
COC(=O)C12C=C3CC(c4ccc(C(F)(F)F)cc4)=C3C(=O)N1Cc1[nH]c3ccccc3c1C2 (configuration not stated),.,-,-,.,.,.
COc1cccc(Nc2nc3ccc(OC)cc3s2)c1,-,20,-,-,-,-
CCOc1ccc2c(c1)c(N=Nc1cccc(C(=O)O)c1)c(O)n2C,-,-,-,-,-,.
O=C(N[C@H](C(=O)N1CCC[C@H]1C(=O)NC1CCCC1)C1CCCCC1)c1ccccn1,.,-,-,-,.,.
CCC12CCCN3CCc4c(n(c5ccccc45)C(O)(C(=O)OC)C1)C32 (configuration not stated),-,21,-,-,-,-
O=C(COC(=O)COc1ccc(Cl)cc1)Nc1ccc2c(c1)OCCO2,-,18,-,-,-,-
COc1ccc(C(=O)NC(=S)Nc2cccc3cc(O)ccc23)cc1OC,-,28,-,-,-,-
O=C(Cc1csc(NC(=O)c2ccc(F)cc2)n1)NO,-,24,-,-,-,-
Cc1ccc(S(=O)(=O)N/N=C\c2cn(CC(N)=O)c3ccccc23)cc1C,-,23,-,-,-,-
SMILES,HTRA1 inhibitor,SIAE inh,ABHD4 inh,TCR CD3 inh,DAGLB inh,SIAE confirm
CCOc1ncccc1C(=O)N1CCN(S(=O)(=O)c2ccc3c(c2)OCCO3)CC1,-,22,-,-,-,-
O=C(Cn1nnc2ccccc21)OCC(=O)c1ccccc1,-,19,-,-,-,-
COC(=O)CCCc1nc2ccccc2s1,-,63,-,-,-,-
O=C1c2c(O)cccc2C(C2OC(CO)[C@@H](O)[C@H](O)[C@H]2O)c2cc(CO)cc(O)c21 (some centres not stated),-,-,-,-,-,.
COc1ccc2c(c1)CCc1sc(NC(=O)c3ccc(C)cc3)nc1-2,-,18,-,-,-,-
O=C(N/N=C/c1ccc(O)cc1O)c1ccc(NC(=O)C2CCCCC2)cc1,-,26,-,-,-,-
CC(C)OC(=O)[C@@H](Cc1ccccc1)N[C@H](/C=C/c1ccccc1)[C@@H](O)Cc1ccccc1,.,-,-,-,.,.
CS(=O)(=O)c1cnc(-c2ccccc2)nc1Sc1ccc(F)cc1,-,17,-,-,-,-
COc1ccc2ccccc2c1/C=N/NC(=O)c1cccc(Br)c1,-,-,-,-,-,.
COc1cc(CNc2ncnc3c2ncn3[C@H]2CN(Cc3ccc(Cl)cc3)C[C@@H](CO)O2)cc(OC)c1OC,.,19,-,-,.,-
CCc1ccc(/C=C2/SC(N3CCOCC3)=NC2=O)cc1,-,18,-,-,-,-
COC(=O)c1cc2c(c3c4ccccc4n(S(=O)(=O)c4ccc(OC)cc4)c13)C(=O)N(Cc1ccc(C(F)(F)F)cc1)C2,.,-,-,-,.,.
CCOC(=O)CCC(=O)N1CCOCCN(C(=O)CCC(=O)OCC)CCOCC1,-,19,-,-,-,-
COc1c(/C=N/Nc2nc(N3CCCCC3)nc(N3CCCCC3)n2)cccc1[N+](=O)[O-],-,-,-,-,-,.
O=[N+]([O-])c1ccc(SN2CCCCC2)c([N+](=O)[O-])c1,.,-,-,-,.,.
COc1cc2cc(C(=O)N/N=C/c3ccccc3Cl)[nH]c2cc1OC,-,27,-,-,-,-
COC(=O)C1=C(C(=O)OC)C2CCCC1C1N=NN(c3ccccc3)C21 (configuration not stated),.,-,-,-,.,.
c1ccc(-c2ccc3c(c2)NCCN3)cc1,-,17,-,-,-,-
O=C(Cn1c(=O)oc2cc(S(=O)(=O)N3CCCCC3)ccc21)N1CCCCC1,-,17,-,-,-,-
COc1ccccc1CCC(=O)OCC(=O)N1c2ccccc2NC(=O)C1(C)C,-,21,-,-,-,-
CCC/C(C)=N/NC(=O)c1ccccc1O,-,-,-,-,-,.
Cc1ccc([C@@H]2C3COCC=C3C(C#N)=C(N)C2(C#N)C#N)o1 (some centres not stated),-,18,-,-,-,-
CC(=O)Nc1ccc(NC2=C(Cl)C(=O)c3ccccc3C2=O)cc1,.,-,-,-,.,.
COc1ccc2c(c1)-c1nc(NC(=O)c3ccco3)sc1CC2,-,19,-,-,-,-
Cc1c(CCNC=O)cc(C)c2c3c(oc12)CCCC3,-,89,-,-,-,-
C=CCOc1ccc(CNn2cn[nH]c2=S)cc1OCC,-,47,-,-,-,-
CC1(C)CC(=O)c2c(O)cc(O)cc2O1,-,-,-,-,-,.
COc1ccccc1N1CCN(CCCCOc2cccc3ccccc23)CC1,-,50,-,-,-,-
COc1ccc(-n2c(SCC(=O)Nc3ccc4c(c3)OCCO4)nnc2-c2ccccc2)cc1,.,-,-,.,.,.
CCOC(=O)/C(=N/Nc1ccc(OC)cc1)Sc1nnc(CCc2ccccc2)n1-c1ccccc1,-,17,-,-,-,-
